Source: PubChem BioAssay AID588423 (The Scripps Research Institute Molecular Screening Center, 2011)
Calls of active or inactive are those of the source.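 Rule for the calls: active = IC50 at or below 1 µM; inactive = the rest.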

Target: Protein-arginine deiminase type-4 (Homo sapiens) (UniProt Q9UM07)
Assay: recombinant human PAD4 inhibitors – biochemical, BAEE substrate, citrulline absorbance, 0-15 µM range, late-stage follow-up (AID 588423)
Details: recombinant PAD4, BAEE citrulline colorimetric absorbance
Outline: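 Schedule: 15 min compound preincubation, 15 min BAEE reaction, 37 °C | Material: Recombinant human PAD4 enzyme | Quantity: 0.2 µM PAD4 enzyme | Technique: Colorimetric absorbance of citrulline at 540 nm | Buffer or medium: Tris-HCl pH 7.6 with 2 mM DTT, 10 mM CaCl2 | Also added: BAEE substrate at 10 mM | Repeats: Two trials per dose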

Chain of Protein-arginine deiminase type-4 (Homo sapiens) (Q9UM07 whole entry, looked up): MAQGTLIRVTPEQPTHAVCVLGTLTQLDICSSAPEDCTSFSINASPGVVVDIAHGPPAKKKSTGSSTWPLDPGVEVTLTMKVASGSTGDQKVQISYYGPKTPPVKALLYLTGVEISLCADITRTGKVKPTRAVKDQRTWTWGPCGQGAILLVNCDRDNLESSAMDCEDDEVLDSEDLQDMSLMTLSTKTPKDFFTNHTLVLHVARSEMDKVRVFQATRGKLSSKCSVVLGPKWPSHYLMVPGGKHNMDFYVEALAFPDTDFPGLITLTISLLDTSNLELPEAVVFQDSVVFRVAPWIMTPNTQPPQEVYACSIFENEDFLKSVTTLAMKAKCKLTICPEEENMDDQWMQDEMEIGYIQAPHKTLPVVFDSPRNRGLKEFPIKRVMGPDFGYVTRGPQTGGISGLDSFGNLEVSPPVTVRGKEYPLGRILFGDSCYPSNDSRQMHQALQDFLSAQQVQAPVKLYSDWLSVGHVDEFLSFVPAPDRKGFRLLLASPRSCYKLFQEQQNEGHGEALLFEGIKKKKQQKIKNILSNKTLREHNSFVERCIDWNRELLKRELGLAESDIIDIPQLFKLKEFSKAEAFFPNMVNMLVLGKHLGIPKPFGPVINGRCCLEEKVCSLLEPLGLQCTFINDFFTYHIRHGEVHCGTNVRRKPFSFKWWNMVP

IC50: inactive
Compound: O=C1C(O)=C(O)C(=O)c2ncccc21
